# Reference: the EternaBench riboswitch data
# Tests used:
# [1] = tested on: MS2 coat protein; experiment: apparent Kd, MS2 coat protein; higher = weaker binding; RNA-MaP array; theophylline 2 mM where present
# How it was run: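 Binding was read on Illumina sequencing-chip clusters where stalled E. coli RNA polymerase had transcribed each design. A titration of SNAP-549-labelled MS2 coat protein began at 0.7 or 1.5 nM and doubled to 3 µM, once without ligand and once with constant ligand, in 100 mM Tris-HCl pH 7.5, 80 mM KCl, 4 mM MgCl2, BSA, DTT, yeast tRNA and Tween-20. The apparent Kd is the median of filtered per-cluster binding-curve fits, based on green signal normalised to red-channel RNA signal and control-cluster median Fmax.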
# [2] = tested on: MS2 coat protein; experiment: apparent Kd, MS2 coat protein; higher = weaker binding; RNA-MaP array
# How it was run: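 Sequenced DNA templates on an Illumina sequencing chip were transcribed into the designed RNAs. These were incubated at room temperature in Tris-HCl pH 7.5 buffer containing KCl, MgCl2, BSA, DTT, tRNA and Tween20 with fluorescently labeled MS2 coat protein at 1.5 nM to 3 μM, with or without input ligand. Apparent Kd is the median of binding-curve fits per cluster, and designs with fewer than 10 clusters measured were excluded.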
# [3] = designed as: ON switch for theophylline, no ligand
# [4] = ligand present: theophylline, designed as: ON switch for theophylline
# [5] = designed as: OFF switch for theophylline, no ligand
# [6] = ligand present: theophylline, designed as: OFF switch for theophylline
# [7] = designed as: ON switch for flavin mononucleotide, no ligand
# [8] = ligand present: flavin mononucleotide, designed as: ON switch for flavin mononucleotide
# [9] = designed as: OFF switch for flavin mononucleotide, no ligand
# [10] = ligand present: flavin mononucleotide, designed as: OFF switch for flavin mononucleotide
sequence,measurement,setting,value
AACCGAGGCUAUCCACAAAGAAAAUGUGAUACCAGAAUAAUUUUAUUCCCUUGGCAGCAUGACAUGAGGAUCACCCAUGUGUCUU,apparent Kd,[1]; [3],32.3 nM
same,apparent Kd,[1]; [4],35.6 nM
ACAUGAGGAUCACCCAUGUUCCUCGCCGAUACCAGUGAAGAAUUACGCCCUUGGCAGCGGAAUGAGUGUUUUGGAGAUGAGGUAC,apparent Kd,[1]; [5],62.4 nM
same,apparent Kd,[1]; [6],107 nM
GGUAGCAGGACUGAUACCAGUCCAGCGAAUCAUACGACGCAACAUGAGGAUCACCCAUGUGACCCUUGGCAGCAGUCUGCUACCG,apparent Kd,[1]; [3],25.4 nM
same,apparent Kd,[1]; [4],12.8 nM
CGGUUUGUGAUGGAUACCAGCAGAGAAAACGUUUAUCCUAACAUGAGGAUCACCCAUGUAUGCCCUUGGCAGCUGUUGUGGGCUG,apparent Kd,[1]; [5],44.7 nM
same,apparent Kd,[1]; [6],45.6 nM
UAAAACAUGAGGAUCACCCAUGUAAUUGAUACCAGAGUGAUGAUCCUCCCUUGGCAGCAAAUAACGCAUUGGAAACAAUGCGAAA,apparent Kd,[1]; [3],56.4 nM
same,apparent Kd,[1]; [4],189 nM
AAGGUGAUCCGUGAUACCAGCUCAACAUGAGGAUCACCCAUGUAACGGACGAAAGUCCGGAGCCCUUGGCAGCACGGUAAUAAUA,apparent Kd,[1]; [3],11.2 nM
same,apparent Kd,[1]; [4],11.4 nM
UCGUGUAUAUCGGAUACCAGUGAAAUCGAUACAUGAGGAUCACCCAUGUGAGAGGAUGUACACCCUUGGCAGCUGUAUAUAUCUG,apparent Kd,[1]; [3],24.3 nM
same,apparent Kd,[1]; [4],13.6 nM
ACAUGAGGAUCACCCAUGUUCCUCAUUGAUACCAGUGAAUUUAGACGCCCUUGGCAGCGAGUUUUUGAAGAAGAAGUUUUUUUUU,apparent Kd,[1]; [5],545 nM
same,apparent Kd,[1]; [6],1080 nM
AACAUGAGGAUUGAUACCAGUCCAUGAGGAUCACAUGAGGAUCACCCAUGUGGAACAUGAGGCCCUUGGCAGCAGUACAACAUGA,apparent Kd,[1]; [3],15.6 nM
same,apparent Kd,[1]; [4],11 nM
UCGGUACAUGAGGAUCACCCAUGUCGUCACAGAGCAGGAUAUUCAGGCUUCAGAGGUCGCGAAGAAGGGCUGGUGC,apparent Kd,[2]; [7],11.9 nM
same,apparent Kd,[2]; [8],9.02 nM
AAAUGCAUUCGAGGAUAUGUCAUGAUGUUGUAAACAGAAGGCGAGGCAUCGACAUGAGGAUCACCCAUGUGCACAGGUAAAAGU,apparent Kd,[2]; [7],37.6 nM
same,apparent Kd,[2]; [8],16.4 nM
GAGACAGGGCAGAAGGUUCUAAACGGCUAAAUGAAAGGAUAUGCAAACAUUGACAUGAGGAUCACCCAUGUGUUAAAAGCUACG,apparent Kd,[2]; [9],12.1 nM
same,apparent Kd,[2]; [10],9.88 nM
AUGUUCCGUUAGAAGGUGUUGAGUGGAGGCUCACAAGGAUAUAACUUCCUCGUCGAUGACAUGAGGAUCACCCAUGUAGCACAA,apparent Kd,[2]; [9],50.3 nM
same,apparent Kd,[2]; [10],38.1 nM
AGCAUGACAGCAGGAUAUGCGAACAGAAAUAGUGCAGAAGGGCUUUACACAUGAGGAUCACCCAUGUCCGCAAGGAUGCGUAUG,apparent Kd,[2]; [7],41.1 nM
same,apparent Kd,[2]; [8],19.4 nM
UGGUUAACAUGACAUGAGGAUCACCCAUGUCUUGGAAUUACAAGAAGGAAGGACACAGGUAGACCUUAGGAUAUUGUGACUUGA,apparent Kd,[2]; [7],24.6 nM
same,apparent Kd,[2]; [8],11.6 nM
CCCAUUGAGGAGGAUAUACUAUUGGAGACUCUCGUAGAAGGCCUGACAUGAGGAUCACCCAUGUACGUGAUAUC,apparent Kd,[2]; [9],121 nM
same,apparent Kd,[2]; [10],76.7 nM
AAACAUGAGGAUCACCCAUGUAGAAUAAUCAGACGUUUGAACAGAAGGUGAAAACAAAUAAAACUCAAGGAUAUGUAACUAAAA,apparent Kd,[2]; [7],65.6 nM
same,apparent Kd,[2]; [8],52.5 nM
AUGAAGCUAAGAGAUACCAGUGACCACAGAUACAUGAGGAUCACCCAUGUCUCAAAUUGUCACCCUUGGCAGCUCACUAUCGAAG,apparent Kd,[2]; [3],10.2 nM
same,apparent Kd,[2]; [4],9.26 nM
GGUUAACAUGAGGAUCACCCAUGUUAGGAUAUGCUACAGAGUCUGGUCCCUGGAAAUGGCAGAAGGAACGUGUU,apparent Kd,[2]; [9],17.2 nM
same,apparent Kd,[2]; [10],16.2 nM
GCUGCACAUGAGGAUCACCCAUGUACCCUACUGAGAGGAUAUGUGAUCCGUUAGCAAUCCACAGAAGGCUCGGUUC,apparent Kd,[2]; [7],51.2 nM
same,apparent Kd,[2]; [8],10.5 nM
AGCGUGUAAGGAUAUUGAUCUCCACUUCUGUAGGUCGGUGACAAGAAGGUACAUGAGGAUCACCCAUGUCCAUG,apparent Kd,[2]; [9],19.8 nM
same,apparent Kd,[2]; [10],21.7 nM
CUCCUCGUAGGAUAUCGCACCGCGUACAUGAGGAUCACCCAUGUGAUUCUAUAGAUUAAGCGAGAAGGACGACAGG,apparent Kd,[2]; [9],376 nM
same,apparent Kd,[2]; [10],269 nM
